Source: ChEMBL document CHEMBL1667800, “Synthesis, DNA/RNA affinity and antitumour activity of new aromatic diamidines linked by 3,4-ethylenedioxythiophene” (Eur J Med Chem, 2011)

Assays:
MCF7 = test: Cytotoxicity against human MCF7 cells after 72 hrs by MTT assay; assay type: functional; settings: MCF7, 72 h
Procedure, shortened: (§1)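 Cells were seeded at 2 × 10^4 cells/mL and attached overnight at 37 °C, 5% CO2. They were then exposed for 72 h to compounds from aqueous stocks (working solutions 10^-3–10^-6 mol dm^-3). MTT was added for 4 h at 37 °C, formazan dissolved in DMSO, and absorbance read at 570 nm. GI50 is the mean ± SD of three independent experiments run in triplicate.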

NCI-H358 = test: Cytotoxicity against human NCI-H358 cells after 72 hrs by MTT assay; assay type: functional; settings: NCI-H358, 72 h; procedure, shortened: as §1
Caco-2 = test: Cytotoxicity against human Caco2 cells after 72 hrs by MTT assay; assay type: functional; settings: Caco-2, 72 h; procedure, shortened: as §1
HEp-2 = test: Cytotoxicity against human Hep2 cells after 72 hrs by MTT assay; assay type: functional; settings: HEp-2, 72 h; procedure, shortened: as §1
HeLa [1] = test: Cytotoxicity against human HeLa cells after 72 hrs by MTT assay; assay type: functional; procedure, shortened: as §1
AGS = test: Cytotoxicity against human AGS cells after 72 hrs by MTT assay; assay type: functional; procedure, shortened: as §1
MIA PaCa-2 = test: Cytotoxicity against human MIAPaCa2 cells after 72 hrs by MTT assay; assay type: functional; settings: MIA PaCa-2, 72 h; procedure, shortened: as §1
[2] = Cytotoxicity against MDCK cells after 72 hrs by MTT assay; assay type: cell-based, Canis lupus familiaris; settings: dog; procedure, shortened: as §1
HeLa [3] = test: Induction of cell cycle arrest in human HeLa assessed as accumulation at G0/G1-phase at 5x10'-5 M after 24 hrs by FACS analysis (RVb = 62.2+/-4.4%); assay type: functional
HeLa [4] = test: Induction of cell cycle arrest in human HeLa assessed as accumulation at G0/G1-phase at 5x10'-5 M after 48 hrs by FACS analysis (RVb = 62.2+/-4.4%); assay type: functional
HeLa [5] = test: Induction of cell cycle arrest in human HeLa assessed as accumulation at G0/G1-phase at 5x10'-5 M after 72 hrs by FACS analysis (RVb = 62.2+/-4.4%); assay type: functional
HeLa [6] = test: Induction of cell cycle arrest in human HeLa assessed as accumulation at S-phase at 5x10'-5 M after 24 hrs by FACS analysis (RVb = 62.2+/-4.4%); assay type: functional
HeLa [7] = test: Induction of cell cycle arrest in human HeLa assessed as accumulation at S-phase at 5x10'-5 M after 48 hrs by FACS analysis (RVb = 62.2+/-4.4%); assay type: functional
HeLa [8] = test: Induction of cell cycle arrest in human HeLa assessed as accumulation at S-phase at 5x10'-5 M after 72 hrs by FACS analysis (RVb = 62.2+/-4.4%); assay type: functional
HeLa [9] = test: Induction of cell cycle arrest in human HeLa assessed as accumulation at G2/M-phase at 5x10'-5 M after 24 hrs by FACS analysis (RVb = […]); assay type: functional
HeLa [10] = test: Induction of cell cycle arrest in human HeLa assessed as accumulation at G2/M-phase at 5x10'-5 M after 48 hrs by FACS analysis (RVb = […]); assay type: functional
HeLa [11] = test: Induction of cell cycle arrest in human HeLa assessed as accumulation at G2/M-phase at 5x10'-5 M after 72 hrs by FACS analysis (RVb = […]); assay type: functional

Structure (SMILES): CN1CCN(c2ccc3[nH]c(-c4ccc5[nH]c(-c6ccc(O)cc6)nc5c4)nc3c2)CC1 [HOECHST 33258]
- GI50 (MCF7): 5.7 µM
- GI50 (NCI-H358): 91.7 µM
- GI50 (Caco-2): 84 µM
- GI50 (HEp-2): 132 µM
- GI50 (HeLa [1]): 116 µM
- GI50 (AGS): 112 µM
- GI50 (MIA PaCa-2): 192 µM
- GI50 at 72 h [2]: 158 µM
- Activity (HeLa [3]): 51.3%
- Activity (HeLa [4]): 49%
- Activity (HeLa [5]): 45.7%
- Activity (HeLa [6]): 41.6%
- Activity (HeLa [7]): 42.6%
- Activity (HeLa [8]): 43.1%
- Activity (HeLa [9]): 7.1%
- Activity (HeLa [10]): 8.4%
- Activity (HeLa [11]): 11.2%
